Laboratory results published in ChEMBL document CHEMBL1145138, “Design and synthesis of 4-azaindoles as inhibitors of p38 MAP kinase” (J Med Chem, 2003).

Assays:
[1] = biological target: T1, Mitogen-activated protein kinase 14 (Homo sapiens, UniProt Q16539); experiment: In vitro inhibitory concentration against Mitogen-activated protein kinase p38 alpha
[2] = biological target: Mitogen-activated protein kinase 14 (Rattus norvegicus) (UniProt P70618); experiment: In vivo percent inhibition of LPS stimulated TNF alpha synthesis in rat at a concentration of 30 mg/kg; type: functional, organism-based; set-up: dose 30 mg/kg
Sequence of Mitogen-activated protein kinase 14 (Rattus norvegicus) (P70618 whole entry): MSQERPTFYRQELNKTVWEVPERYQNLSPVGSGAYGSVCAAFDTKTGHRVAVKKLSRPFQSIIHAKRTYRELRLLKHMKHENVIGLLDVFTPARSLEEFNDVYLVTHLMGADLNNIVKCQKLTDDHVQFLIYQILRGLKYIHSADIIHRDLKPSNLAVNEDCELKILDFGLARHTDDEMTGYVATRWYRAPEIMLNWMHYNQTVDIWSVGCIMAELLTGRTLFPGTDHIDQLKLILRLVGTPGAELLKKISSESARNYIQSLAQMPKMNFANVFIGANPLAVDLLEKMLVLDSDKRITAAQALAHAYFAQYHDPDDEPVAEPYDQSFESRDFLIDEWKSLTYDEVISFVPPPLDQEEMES
In short: (§1)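 Female Wistar/Han rats, 8 per group, were dosed orally at −30 min with compound in CMC vehicle (0.9% NaCl, 0.5% Na-CMC, 0.4% polysorbate 80, 0.9% benzyl alcohol) or with vehicle alone. LPS 50 μg/kg was given ip at 0 h. At 1.5 h, blood was taken by cardiocentesis after CO₂ euthanasia, and serum TNFα was measured by ELISA against vehicle controls.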

[3] = biological target: Mitogen-activated protein kinase 14 (Rattus norvegicus) (UniProt P70618); experiment: In vivo percent inhibition of LPS stimulated TNF alpha synthesis in rat at a concentration of 10 mg/kg
Homo sapiens = species: Homo sapiens; experiment: Caco-2 permeability was determined; activity value is 5.8*10e-5; type: ADME
[4] = biological target: Cyclin-dependent kinase 3 (Homo sapiens, UniProt Q00526); experiment: Inhibition of Cyclin-dependent kinase 3
Sequence of Cyclin-dependent kinase 3 (Q00526 whole entry): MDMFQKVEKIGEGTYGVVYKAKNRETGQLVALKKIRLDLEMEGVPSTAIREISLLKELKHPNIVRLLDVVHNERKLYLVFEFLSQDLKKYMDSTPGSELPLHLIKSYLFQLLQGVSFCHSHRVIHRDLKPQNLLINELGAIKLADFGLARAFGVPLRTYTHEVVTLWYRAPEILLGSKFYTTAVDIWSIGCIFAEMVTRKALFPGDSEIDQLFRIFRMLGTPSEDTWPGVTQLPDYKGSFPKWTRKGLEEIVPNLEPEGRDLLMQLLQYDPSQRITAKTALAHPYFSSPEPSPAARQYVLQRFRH

[5] = biological target: Cyclin-dependent kinase 1 (Homo sapiens, UniProt P06493); experiment: Inhibition of Cyclin-dependent kinase 1
Sequence of Cyclin-dependent kinase 1 (P06493 whole entry): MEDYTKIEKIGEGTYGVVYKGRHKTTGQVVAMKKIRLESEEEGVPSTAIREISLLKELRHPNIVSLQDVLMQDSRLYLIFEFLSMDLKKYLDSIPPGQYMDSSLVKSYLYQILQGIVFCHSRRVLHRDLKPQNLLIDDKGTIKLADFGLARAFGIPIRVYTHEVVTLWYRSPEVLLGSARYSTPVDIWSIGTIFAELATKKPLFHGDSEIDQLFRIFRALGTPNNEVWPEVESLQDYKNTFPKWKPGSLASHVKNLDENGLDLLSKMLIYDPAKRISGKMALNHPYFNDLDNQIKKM

[6] = biological target: Cyclin-dependent kinase 4 (Homo sapiens, UniProt P11802); experiment: Inhibition of Cyclin-dependent kinase 4
Sequence of Cyclin-dependent kinase 4 (P11802 whole entry): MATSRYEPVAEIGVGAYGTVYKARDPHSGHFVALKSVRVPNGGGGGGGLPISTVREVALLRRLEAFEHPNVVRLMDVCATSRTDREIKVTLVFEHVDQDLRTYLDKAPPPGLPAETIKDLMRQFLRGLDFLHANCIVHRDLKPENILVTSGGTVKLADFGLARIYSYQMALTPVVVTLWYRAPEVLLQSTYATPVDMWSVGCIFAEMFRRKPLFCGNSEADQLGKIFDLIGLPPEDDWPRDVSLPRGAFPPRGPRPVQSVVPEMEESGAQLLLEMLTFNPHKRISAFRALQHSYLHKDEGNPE

[7] = T 1/2 at a dose of 10 mg/Kg administered perorally in female hanover-wistar rat; type: ADME, organism-based; details: in vivo, po
In short: (§2)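 Female Wistar/Han rats (180–220 g, n=3 per regime) received a single 10 mg/kg oral suspension in 0.9% NaCl, 0.5% Na-CMC, 0.4% polysorbate 80 and 0.9% benzyl alcohol. Blood was taken at 1, 3, 6, 8 and 24 h by orbital sinus or cardiac puncture. Plasma drug was measured by LC/MS after acetonitrile precipitation; the comparison arm was a 10 mg/kg IV bolus.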

[8] = biological target: MAP kinase-activated protein kinase 2 (Homo sapiens, UniProt P49137); experiment: Inhibition of MAP kinase-activated protein kinase 2
Sequence of MAP kinase-activated protein kinase 2 (P49137 whole entry): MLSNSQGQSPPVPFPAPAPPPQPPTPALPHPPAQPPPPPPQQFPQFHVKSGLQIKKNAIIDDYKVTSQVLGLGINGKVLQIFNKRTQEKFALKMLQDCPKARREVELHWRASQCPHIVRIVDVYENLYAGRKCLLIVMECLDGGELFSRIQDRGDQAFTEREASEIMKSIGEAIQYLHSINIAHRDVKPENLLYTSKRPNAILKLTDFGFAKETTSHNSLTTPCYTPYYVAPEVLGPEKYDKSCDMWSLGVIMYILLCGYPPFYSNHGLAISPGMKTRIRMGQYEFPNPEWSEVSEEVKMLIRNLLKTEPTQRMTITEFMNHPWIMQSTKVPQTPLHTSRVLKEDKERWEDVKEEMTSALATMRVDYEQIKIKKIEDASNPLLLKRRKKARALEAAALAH

[9] = T max at a dose of 10 mg/Kg administered perorally in female hanover-wistar rat; type: ADME, organism-based; details: in vivo, po; in short: as §2
[10] = CL at a dose of 10 mg/Kg administered intravenously in female hanover-wistar rat; type: ADME, organism-based; details: in vivo, iv
In short: (§3)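 Female Wistar/Han rats weighing 180–220 g, 3 per dose regime, received a single 10 mg/kg IV bolus in 50% cyclodextran/water. Blood was drawn under CO₂:O₂ (60:40) via orbital sinus or cardiac puncture at 1, 3, 6, 8 and 24 h. Plasma was protein-precipitated with acetonitrile, diluted in 50 mM formate buffer and quantified by LC/MS.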

[11] = T 1/2 at a dose of 10 mg/Kg administered intravenously in female hanover-wistar rat; type: ADME, organism-based; details: in vivo, iv; in short: as §3
[12] = biological target: Mitogen-activated protein kinase; ERK1/ERK2 (Homo sapiens, UniProt P27361+P28482); experiment: Inhibition of Mitogen-activated protein kinase ERK; type: protein assay
MAP kinase p38 [13] = biological target: T2, MAP kinase p38 (Homo sapiens, UniProt O15264+Q15759+Q16539+P53778); experiment: Inhibition of LPS-induced p38-related IL1-beta production in human white blood cells; type: functional, cell-based
In short: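 Heparinized whole blood from donors medication-free for at least 14 days. Compounds came from a 6 mM DMSO stock, six 3-fold serial dilutions in DMSO, then diluted 1/20 in RPMI and run in triplicate. Blood was preincubated with compound 30 min at 37 °C, then stimulated with E. coli 0127:B8 LPS at 0.5 μg/mL final overnight at 37 °C, 5% CO₂. Plasma IL-1β was measured by ELISA.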

MAP kinase p38 [14] = biological target: T2, MAP kinase p38; experiment: In vitro inhibition of LPS induced p38-related TNFalpha release by THP-1 cells; type: functional, cell-based
In short: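 THP-1 cells at 2.5×10⁶ cells/mL in RPMI with 15% FBS and 0.02 mM 2-mercaptoethanol were preincubated 30 min at 37 °C with compound in DMSO-containing medium (DMSO stated as 5% final). LPS was then added at 0.5 μg/mL final for a further 2 h. Supernatant TNFα was read by trapping ELISA with two anti-TNFα antibodies.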

[15] = AUC at a dose of 10 mg/Kg administered perorally in female hanover-wistar rat; type: ADME, organism-based; details: plasma, po; in short: as §2
[16] = biological target: Cyclin-dependent kinase 2 (Homo sapiens, UniProt P24941); experiment: Inhibition of Cyclin-dependent kinase 2
[17] = biological target: T3, Interleukin-1 receptor-associated kinase 4 (Homo sapiens, UniProt Q9NWZ3); experiment: Inhibition of Interleukin-1 receptor-associated kinase-4
T3 sequence (Q9NWZ3 whole entry): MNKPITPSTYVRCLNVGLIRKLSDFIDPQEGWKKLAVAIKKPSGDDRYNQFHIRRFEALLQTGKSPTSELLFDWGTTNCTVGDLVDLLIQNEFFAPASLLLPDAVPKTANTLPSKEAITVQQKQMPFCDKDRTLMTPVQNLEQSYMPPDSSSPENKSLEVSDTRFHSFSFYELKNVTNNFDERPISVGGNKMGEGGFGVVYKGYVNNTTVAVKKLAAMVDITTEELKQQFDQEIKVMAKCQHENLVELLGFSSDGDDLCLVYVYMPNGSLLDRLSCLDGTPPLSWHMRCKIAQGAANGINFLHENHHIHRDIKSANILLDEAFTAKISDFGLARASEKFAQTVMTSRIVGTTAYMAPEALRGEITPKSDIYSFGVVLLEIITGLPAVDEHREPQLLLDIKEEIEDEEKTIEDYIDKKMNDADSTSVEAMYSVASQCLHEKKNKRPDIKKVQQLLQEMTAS

Protein kinase C (PKC) = experiment: Inhibition of Protein kinase C; type: protein assay
[18] = Partition coefficient (logP); type: physicochemical; details: octanol/water
[19] = biological target: Interleukin-1 receptor-associated kinase 1 (Homo sapiens, UniProt P51617); experiment: Inhibition of interleukin-1 receptor-associated kinase 1
Sequence of Interleukin-1 receptor-associated kinase 1 (P51617 whole entry): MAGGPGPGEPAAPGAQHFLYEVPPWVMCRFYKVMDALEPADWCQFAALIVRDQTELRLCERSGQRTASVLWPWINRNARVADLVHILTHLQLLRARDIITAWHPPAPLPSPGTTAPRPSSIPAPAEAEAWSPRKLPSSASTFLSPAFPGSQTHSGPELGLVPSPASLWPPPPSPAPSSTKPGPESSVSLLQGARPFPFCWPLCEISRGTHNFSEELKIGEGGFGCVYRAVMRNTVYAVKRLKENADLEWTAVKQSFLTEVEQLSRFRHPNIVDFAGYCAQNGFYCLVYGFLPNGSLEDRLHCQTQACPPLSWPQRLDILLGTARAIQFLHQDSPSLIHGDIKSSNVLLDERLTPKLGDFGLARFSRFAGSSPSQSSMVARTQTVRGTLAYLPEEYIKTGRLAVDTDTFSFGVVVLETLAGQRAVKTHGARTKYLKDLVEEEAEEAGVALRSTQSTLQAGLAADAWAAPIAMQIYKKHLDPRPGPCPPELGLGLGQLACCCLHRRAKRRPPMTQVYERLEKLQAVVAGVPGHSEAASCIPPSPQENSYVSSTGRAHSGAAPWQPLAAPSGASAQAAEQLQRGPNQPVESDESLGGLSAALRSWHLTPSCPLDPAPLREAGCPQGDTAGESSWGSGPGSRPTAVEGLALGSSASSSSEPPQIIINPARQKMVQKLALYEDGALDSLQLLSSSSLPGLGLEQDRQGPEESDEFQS

[20] = T max at a dose of 10 mg/Kg administered intravenously in female hanover-wistar rat; type: ADME, organism-based; details: in vivo, iv; in short: as §3
[21] = biological target: Tyrosine-protein kinase Fyn (Homo sapiens, UniProt P06241); experiment: Inhibition of p55 Fyn kinase
Sequence of Tyrosine-protein kinase Fyn (P06241 whole entry): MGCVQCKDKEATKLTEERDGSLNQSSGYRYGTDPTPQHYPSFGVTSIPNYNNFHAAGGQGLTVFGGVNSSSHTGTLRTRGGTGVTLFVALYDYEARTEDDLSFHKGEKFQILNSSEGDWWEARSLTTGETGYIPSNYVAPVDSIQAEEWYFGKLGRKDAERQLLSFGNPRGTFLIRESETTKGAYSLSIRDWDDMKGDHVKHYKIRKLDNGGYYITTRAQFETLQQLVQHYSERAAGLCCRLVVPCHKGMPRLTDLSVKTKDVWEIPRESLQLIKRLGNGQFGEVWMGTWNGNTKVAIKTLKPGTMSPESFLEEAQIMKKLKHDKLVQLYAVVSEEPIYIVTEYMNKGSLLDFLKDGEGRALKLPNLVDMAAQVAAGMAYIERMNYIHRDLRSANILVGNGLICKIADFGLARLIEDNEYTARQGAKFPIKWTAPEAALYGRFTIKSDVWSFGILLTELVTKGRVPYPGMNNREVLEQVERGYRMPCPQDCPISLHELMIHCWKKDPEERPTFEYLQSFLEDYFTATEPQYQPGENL

[22] = biological target: T4, Inhibitor of nuclear factor kappa-B kinase subunit beta (Homo sapiens, UniProt O14920); experiment: Inhibition of I-kappa-B-kinase beta
T4 sequence (O14920 whole entry): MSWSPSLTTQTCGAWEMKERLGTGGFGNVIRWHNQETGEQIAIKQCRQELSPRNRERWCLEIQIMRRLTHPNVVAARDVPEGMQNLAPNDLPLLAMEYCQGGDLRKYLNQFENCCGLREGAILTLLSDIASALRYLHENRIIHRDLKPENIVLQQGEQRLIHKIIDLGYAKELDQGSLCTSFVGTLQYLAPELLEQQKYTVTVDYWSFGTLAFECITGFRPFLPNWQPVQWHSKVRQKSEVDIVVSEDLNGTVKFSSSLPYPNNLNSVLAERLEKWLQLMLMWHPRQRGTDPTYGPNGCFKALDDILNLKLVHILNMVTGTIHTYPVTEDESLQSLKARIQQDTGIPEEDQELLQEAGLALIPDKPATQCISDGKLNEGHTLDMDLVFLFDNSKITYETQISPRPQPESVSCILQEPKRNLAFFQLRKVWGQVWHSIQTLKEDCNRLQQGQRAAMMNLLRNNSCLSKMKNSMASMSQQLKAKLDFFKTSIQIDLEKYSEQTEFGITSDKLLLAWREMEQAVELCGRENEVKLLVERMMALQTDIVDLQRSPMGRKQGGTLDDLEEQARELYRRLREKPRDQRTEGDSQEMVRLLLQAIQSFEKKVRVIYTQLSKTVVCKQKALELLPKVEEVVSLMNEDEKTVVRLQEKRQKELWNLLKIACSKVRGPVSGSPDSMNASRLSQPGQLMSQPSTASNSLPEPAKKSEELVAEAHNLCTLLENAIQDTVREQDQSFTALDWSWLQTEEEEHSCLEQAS

Rattus norvegicus = species: Rattus norvegicus; experiment: Effective dose against LPS stimulated TNF alpha production in rats; type: functional; in short: as §1
[23] = biological target: cAMP-dependent protein kinase (PKA) (Homo sapiens, UniProt P22694+P17612+P22612); experiment: Inhibition of Protein kinase A (PKA); type: protein assay
[24] = biological target: Vascular endothelial growth factor receptor 2 (Homo sapiens, UniProt P35968); experiment: Inhibition of Vascular endothelial growth factor receptor 2
Sequence of Vascular endothelial growth factor receptor 2 (P35968 whole entry): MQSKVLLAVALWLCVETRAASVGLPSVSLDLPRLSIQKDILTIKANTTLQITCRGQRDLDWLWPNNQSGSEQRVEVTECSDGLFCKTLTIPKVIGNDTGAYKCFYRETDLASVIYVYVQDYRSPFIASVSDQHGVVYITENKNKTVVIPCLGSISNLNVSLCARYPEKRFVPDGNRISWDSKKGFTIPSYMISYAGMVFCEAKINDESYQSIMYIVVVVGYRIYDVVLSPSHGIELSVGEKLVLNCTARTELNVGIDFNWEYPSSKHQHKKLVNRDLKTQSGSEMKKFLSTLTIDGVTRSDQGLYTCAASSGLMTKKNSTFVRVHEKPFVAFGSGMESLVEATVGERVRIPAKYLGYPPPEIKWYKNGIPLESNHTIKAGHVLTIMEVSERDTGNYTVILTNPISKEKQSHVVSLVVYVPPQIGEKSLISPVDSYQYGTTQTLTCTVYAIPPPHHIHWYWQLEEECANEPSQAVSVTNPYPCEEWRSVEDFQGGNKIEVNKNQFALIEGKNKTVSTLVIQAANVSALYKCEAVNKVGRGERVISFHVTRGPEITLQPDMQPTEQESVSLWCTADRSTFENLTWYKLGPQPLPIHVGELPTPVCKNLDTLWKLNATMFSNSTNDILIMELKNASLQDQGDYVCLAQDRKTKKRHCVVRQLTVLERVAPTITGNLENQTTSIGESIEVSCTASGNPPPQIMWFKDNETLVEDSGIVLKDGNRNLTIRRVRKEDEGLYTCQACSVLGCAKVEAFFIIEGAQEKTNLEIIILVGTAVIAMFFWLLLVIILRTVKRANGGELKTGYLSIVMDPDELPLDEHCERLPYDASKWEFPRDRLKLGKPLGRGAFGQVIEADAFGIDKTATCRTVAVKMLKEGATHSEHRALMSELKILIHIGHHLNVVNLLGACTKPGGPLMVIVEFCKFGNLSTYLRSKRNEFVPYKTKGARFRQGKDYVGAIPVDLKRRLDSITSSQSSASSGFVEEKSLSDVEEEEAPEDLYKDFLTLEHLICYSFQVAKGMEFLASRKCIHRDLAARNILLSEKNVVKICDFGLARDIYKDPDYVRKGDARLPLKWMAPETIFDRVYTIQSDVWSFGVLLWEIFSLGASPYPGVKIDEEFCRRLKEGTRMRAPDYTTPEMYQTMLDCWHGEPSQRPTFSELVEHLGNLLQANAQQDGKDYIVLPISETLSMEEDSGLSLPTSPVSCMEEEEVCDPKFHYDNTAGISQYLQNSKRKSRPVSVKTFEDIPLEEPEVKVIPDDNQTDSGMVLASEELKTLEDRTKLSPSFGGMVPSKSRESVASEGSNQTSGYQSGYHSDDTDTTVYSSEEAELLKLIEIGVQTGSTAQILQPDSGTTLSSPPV

[25] = AUC at a dose of 10 mg/Kg administered intravenously in female hanover-wistar rat; type: ADME, organism-based; details: plasma, iv; in short: as §3
[26] = biological target: Mitogen-activated protein kinase 8 (Homo sapiens, UniProt P45983); experiment: Inhibition of c-Jun N-terminal kinase 1
Sequence of Mitogen-activated protein kinase 8 (P45983 whole entry): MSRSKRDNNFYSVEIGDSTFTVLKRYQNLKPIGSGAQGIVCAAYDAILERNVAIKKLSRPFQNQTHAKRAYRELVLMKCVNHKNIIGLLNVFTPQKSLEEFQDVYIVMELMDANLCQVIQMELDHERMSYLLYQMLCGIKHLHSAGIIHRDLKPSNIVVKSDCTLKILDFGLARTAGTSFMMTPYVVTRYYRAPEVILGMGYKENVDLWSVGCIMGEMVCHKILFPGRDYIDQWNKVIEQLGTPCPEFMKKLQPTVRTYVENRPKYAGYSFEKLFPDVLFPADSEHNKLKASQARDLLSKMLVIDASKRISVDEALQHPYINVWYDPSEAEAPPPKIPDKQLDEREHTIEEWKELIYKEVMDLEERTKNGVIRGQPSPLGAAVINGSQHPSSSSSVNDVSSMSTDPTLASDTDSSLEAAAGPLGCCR

[27] = C max at a dose of 10 mg/Kg administered perorally in female hanover-wistar rat; type: ADME, organism-based; set-up: dose 10 mg/Kg, route oral; details: in vivo, po; in short: as §2
[28] = biological target: T1, Mitogen-activated protein kinase 14; experiment: Inhibition of Mitogen-activated protein kinase p38 alpha
In short: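 Human recombinant active p38α (5 nM) in MOPS pH 7.4 buffer (40 mM MgCl₂, 1 mM DTT, β-glycerophosphate, EGTA, orthovanadate) was preincubated 10 min at room temperature with compound (0–10 μM, DMSO). Reaction was started with γ-[³³P]ATP (50 μM) and MBP (35 μM), run 30 min at 30 °C, then captured on phosphocellulose, acid-washed and counted. IC50 was fitted as fractional activity = 1/([I]/IC50 + 1).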

[29] = Bioavailability at a dose of 10 mg/Kg administered perorally in female hanover-wistar rat; type: ADME, organism-based; details: in vivo, po; in short: as §2
[30] = C max at a dose of 10 mg/Kg administered intravenously in female hanover-wistar rat; type: ADME, organism-based; set-up: dose 10 mg/Kg, route intravenous; details: in vivo, iv; in short: as §3

T1 sequence (Q16539 whole entry): as the sequence (P70618 whole entry) above, with V17I, H48L, A263T, E321D, F332L counted along it

## Fc1ccc(-c2c(-c3ccncc3)[nH]c3cccnc23)cc1
[1]
  IC50: 6.5 nM
[2]
  inhibition: 46%

## Fc1ccc(-c2c(-c3ccncc3)[nH]c3ccncc23)cc1
[1]
  IC50: 3100 nM

## CCn1c(-c2ccncc2)c(-c2ccc(F)cc2)c2ncccc21
[1]
  IC50: 24 nM
[2]
  inhibition: 41%

## Cn1c(-c2ccncc2)c(-c2ccc(F)cc2)c2ncccc21
[1]
  IC50: 98 nM
[2]
  inhibition: 53%

## Fc1ccc(-c2c(-c3ccncc3)[nH]c3ccccc23)cc1
[1]
  IC50: 1800 nM

## O=C(O)Cn1c(-c2ccncc2)c(-c2ccc(F)cc2)c2ncccc21
[1]
  IC50: 23600 nM
[2]
  inhibition: 50%

## Fc1ccc(-c2c(-c3ccncc3)[nH]c3cncnc23)cc1
[1]
  IC50: 895 nM
[2]
  inhibition: 26%

## CCC(O)CNc1cc(-c2[nH]c3cccnc3c2-c2ccc(F)cc2)ccn1 (stereo not drawn)
[1]
  IC50: 3 nM
[3]
  inhibition: 85%

## C[C@H](O)CNc1cc(-c2[nH]c3cccnc3c2-c2ccc(F)cc2)ccn1
Homo sapiens
  Cell permeation: Permeable
[4]
  IC50: > 25000 nM
[5]
  IC50: > 25000 nM
[6]
  IC50: > 25000 nM
[7]
  half-life: 1.5 h
[1]
  IC50: 1 nM
[8]
  IC50: > 30000 nM
[9]
  Tmax: 1 h
[10]
  clearance: 20 mL/min/kg
[2]
  inhibition: 88%
[11]
  half-life: 1.1 h
[12]
  IC50: > 10000 nM
MAP kinase p38 [13]
  IC50: 210 nM
MAP kinase p38 [14]
  IC50: 1.7 nM
[15]
  AUC: 20 µM·h
[16]
  IC50: > 25000 nM
[17]
  IC50: > 30000 nM
Protein kinase C (PKC)
  IC50: > 10000 nM
[18]
  logP: 3.5
[19]
  IC50: > 30000 nM
[20]
  Tmax: < 1 h
[21]
  IC50: > 10000 nM
[22]
  IC50: > 30000 nM
Rattus norvegicus
  ED50: 2 mg/kg
[23]
  IC50: > 10000 nM
[24]
  IC50: > 10000 nM
[25]
  AUC: 23.4 µM·h
[26]
  IC50: > 10000 nM
[27]
  Cmax: 6.9 µM
[28]
  IC50: 1.29 nM
[29]
  bioavailability: 85.6%
[30]
  Cmax: 10.3 µM

## Fc1ccc(-c2c(-c3ccncc3)n(CCN3CCOCC3)c3cccnc23)cc1
[1]
  IC50: 185 nM
[2]
  inhibition: 79%
